Test results taken from ChEMBL document CHEMBL2163328, “Inhibition of TNF-α-Induced Inflammation by andrographolide via down-regulation of the PI3K/Akt signaling pathway” (J Nat Prod, 2011).
One block for each molecule: values may come before it. Calls of active or inactive are those of the source. No cut-off for these calls is given here.

Key:
HUVEC [1] = experiment: Inhibition of TNFalpha-stimulated human ICAM-1 promoter activity expressed in HUVEC assessed as […] activity at 10 to 25 uM pretreated for 30 mins before TNFalpha challenge measured after 5 hrs by luciferase reporter gene assay; type: functional, cell-based
Outline: (§1)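 HUVEC transiently transfected by nanofection with human ICAM-1 promoter-luciferase (pIC339) plus pSV-β-galactosidase for 4 h. Pretreated 30 min, then TNF-α 1 ng/mL for 5 h. Luciferase activity measured in lysate supernatants and normalized to β-galactosidase activity for transfection efficiency. Three independent experiments.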

HUVEC [2] = experiment: Inhibition of TNFalpha-stimulated DNA binding activity of NFkappaB in HUVEC at 10 to 25 uM pretreated for 16 hrs before TNFalpha challenge measured after 30 mins by EMSA; type: cell-based; settings: Homo sapiens
Outline: (§2)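 EMSA: nuclear extracts prepared by hypotonic then hypertonic (400 mM KCl) extraction. 2 μg nuclear protein incubated with biotin-labeled NF-κB probe and poly(dI-dC) at room temperature for 30 min. Complexes separated on 6% TBE-PAGE, transferred to nylon and detected with streptavidin-HRP. Specificity checked with 100-fold excess unlabeled and mutant oligonucleotides.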

HUVEC [3] = experiment: Inhibition of TNFalpha-stimulated ICAM-1 mRNA expression in HUVEC at 10 to 25 uM pretreated for 16 hrs before TNFalpha challenge measured after 6 hrs by RT-PCR analysis; type: functional, cell-based; settings: Homo sapiens
Outline: (§3)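 HUVEC pretreated 16 h, then TNF-α 1 ng/mL for 6 h. Total RNA isolated with TRIzol; 4 μg reverse-transcribed with M-MLV RT and oligo(dT). ICAM-1 amplified for 32 cycles (94 °C 1 min, 55 °C 1 min, 72 °C 2 min) after 95 °C for 5 min. Normalized to GAPDH; products resolved on 1% agarose and quantified by densitometry.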

[4] = Cytotoxicity against TNFalpha-stimulated HUVEC assessed as cell viability at 20 uM pretreated for 16 hrs before TNFalpha challenge measured after 6 hrs by MTT assay (reference value: 103.8 +/- 6.1%); type: cell-based; settings: human, TNFalpha-stimulated HUVEC cells; read-out: Activity
[5] = Cytotoxicity against TNFalpha-stimulated HUVEC assessed as cell viability at 5 uM pretreated for 16 hrs before TNFalpha challenge measured after 6 hrs by MTT assay (reference value: 103.8 +/- 6.1%); type: cell-based; settings: human, TNFalpha-stimulated HUVEC cells; read-out: Activity
HUVEC [6] = experiment: Toxicity in HUVEC assessed as induction of ICAM-1 expression at 5 to 20 uM measured after 6 hrs by Western blot analysis; type: cell-based; settings: human
HUVEC [7] = experiment: Inhibition of TNFalpha-stimulated DNA binding activity of NFkappaB in HUVEC at 5 to 20 uM pretreated for 16 hrs before TNFalpha challenge measured after 30 mins by EMSA; type: cell-based; settings: Homo sapiens; outline: as §2
[8] = Cytotoxicity against TNFalpha-stimulated HUVEC assessed as cell viability at 10 uM pretreated for 16 hrs before TNFalpha challenge measured after 6 hrs by MTT assay (reference value: 103.8 +/- 6.1%); type: cell-based; settings: human, TNFalpha-stimulated HUVEC cells; read-out: Activity
[9] = target: RAC-alpha serine/threonine-protein kinase (Homo sapiens) (UniProt P31749); experiment: Inhibition of TNFalpha-stimulated Akt1 phosphorylation at Ser473 in HUVEC at 20 uM pretreated for 16 hrs before TNFalpha challenge measured after 15 mins by Western blot analysis
HUVEC [10] = experiment: Inhibition of TNFalpha-stimulated total ICAM-1 expression in HUVEC at 5 to 20 uM pretreated for 16 hrs before TNFalpha challenge measured after 6 hrs by Western blot analysis; type: functional, cell-based; settings: Homo sapiens
Outline: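 HUVEC pretreated 16 h, then TNF-α 1 ng/mL for 6 h. Lysed in Tris/EDTA/PMSF/aprotinin buffer at pH 7.4; equal protein run on SDS-PAGE and transferred to PVDF. Blocked in 5% milk at 4 °C overnight, probed with anti-ICAM-1 and HRP secondary. ECL detection with densitometric quantitation. Means ± SD, n = 3.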

HUVEC [11] = experiment: Induction of NFkappaB activation in HUVEC by EMSA; type: cell-based; settings: Homo sapiens; outline: as §2
HUVEC [12] = experiment: Inhibition of TNFalpha-stimulated ICAM-1 mRNA expression in HUVEC at 20 uM pretreated for 16 hrs before TNFalpha challenge measured after 6 hrs by RT-PCR analysis; type: functional, cell-based; settings: Homo sapiens; outline: as §3
HUVEC [13] = experiment: Inhibition of TNFalpha-stimulated cell surface ICAM-1 expression in HUVEC at 5 to 20 uM pretreated for 16 hrs before TNFalpha challenge measured after 6 hrs by flow cytometry; type: functional, cell-based; settings: Homo sapiens
Outline: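 Cell-surface ICAM-1 by flow cytometry. HUVEC pretreated 16 h, then TNF-α 1 ng/mL for 6 h. Cells detached with trypsin and stained with FITC anti-ICAM-1 at 4 °C for 45 min in the dark. Washed three times in cold PBS before analysis. Three independent experiments.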

HUVEC [14] = experiment: Inhibition of TNFalpha-stimulated NFkappaB activation in HUVEC assessed as reduction of IkappaB degradation at 20 uM pretreated for 16 hrs before TNFalpha challenge measured after 30 mins by […]; type: cell-based; settings: Homo sapiens
HUVEC [15] = experiment: Inhibition of TNFalpha-stimulated HUVEC adhesion to BCECF-AM-labeled human HL60 cells at 20 uM pretreated for 16 hrs before TNFalpha challenge measured after 6 hrs by fluorescence assay; type: functional
Outline: (§4)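 HUVEC grown to 80% confluence, pretreated 16 h, then TNF-α 1 ng/mL for 6 h. Co-incubated with 4 × 10^5 BCECF-AM-labeled HL-60 cells per well, 37 °C, 30 min. Nonadherent cells removed by inverted centrifugation at 100g for 5 min. Bound cells lysed in 1% SDS; fluorescence read at ex 490/em 520 nm and converted to adherent cells/well by standard curve. Three independent experiments.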

[16] = target: RAC-alpha serine/threonine-protein kinase (Homo sapiens) (UniProt P31749); experiment: Induction of Akt1 phosphorylation at Ser473 expressed in HUVEC by Western blot analysis; type: cell-based
[17] = target: Transcription factor p65 (Homo sapiens) (UniProt Q04206); experiment: Inhibition of TNFalpha-stimulated NFkappaB activation in HUVEC assessed as reduction of nuclear p65 level at 20 uM pretreated for 16 hrs before TNFalpha challenge measured after 30 mins by […]
HUVEC [18] = experiment: Toxicity assessed as induction of HUVEC adhesion to BCECF-AM-labeled human HL60 cells by fluorescence assay; type: cell-based; outline: as §4
[19] = target: RAC-alpha serine/threonine-protein kinase (Homo sapiens) (UniProt P31749); experiment: Inhibition of TNFalpha-stimulated ICAM-1 expression in HUVEC transfected with activated AKT1 assessed as ICAM1 level at 10 uM incubated for 16 hrs by Western blot (reference value: 249%); type: cell-based; set-up: scale not given: the % may be the effect or the level left
[20] = target: RAC-alpha serine/threonine-protein kinase (Homo sapiens) (UniProt P31749); experiment: Inhibition of TNFalpha-stimulated Akt1 phosphorylation at Ser473 assessed as pAKT level in HUVEC at 10 uM pretreated for 16 hrs before TNFalpha challenge measured after 6 hrs by Western blot analysis (reference value: 249%); set-up: scale not given: the % may be the effect or the level left
[21] = target: RAC-alpha serine/threonine-protein kinase (Homo sapiens) (UniProt P31749); experiment: Inhibition of TNFalpha-stimulated AKT1-mediated ICAM-1 expression in HUVEC assessed as ICAM1 level at 10 uM pretreated for 16 hrs before TNFalpha challenge measured after 6 hrs by Western blot analysis (reference value: 345%); type: cell-based; set-up: scale not given: the % may be the effect or the level left
HUVEC [22] = experiment: Inhibition of TNFalpha-stimulated human ICAM-1 promoter activity expressed in HUVEC assessed as […] activity at 20 uM pretreated for 30 mins before TNFalpha challenge measured after 5 hrs by luciferase reporter gene assay; type: functional, cell-based; outline: as §1
[23] = target: RAC-alpha serine/threonine-protein kinase (Homo sapiens) (UniProt P31749); experiment: Inhibition of activated Akt1 phosphorylation at Ser473 expressed in HUVEC transfected with activated AKT1 assessed as pAKT level at 10 uM after 16 hrs by Western blot analysis (reference value: 272%); type: cell-based; set-up: scale not given: the % may be the effect or the level left

Sequence of RAC-alpha serine/threonine-protein kinase (Homo sapiens) (P31749 whole entry): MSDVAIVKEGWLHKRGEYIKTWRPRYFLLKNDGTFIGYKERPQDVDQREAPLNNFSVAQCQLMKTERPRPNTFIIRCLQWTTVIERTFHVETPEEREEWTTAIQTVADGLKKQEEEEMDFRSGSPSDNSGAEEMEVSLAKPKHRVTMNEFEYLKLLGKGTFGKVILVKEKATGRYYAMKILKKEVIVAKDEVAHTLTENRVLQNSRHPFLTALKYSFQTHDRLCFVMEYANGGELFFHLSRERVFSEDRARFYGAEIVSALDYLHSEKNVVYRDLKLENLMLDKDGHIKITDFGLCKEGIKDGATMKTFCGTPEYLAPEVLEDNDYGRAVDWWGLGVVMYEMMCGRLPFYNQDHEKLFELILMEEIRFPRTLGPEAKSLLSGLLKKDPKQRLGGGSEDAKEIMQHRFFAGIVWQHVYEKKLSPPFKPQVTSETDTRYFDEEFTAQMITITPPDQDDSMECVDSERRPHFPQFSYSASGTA
Sequence of Transcription factor p65 (Homo sapiens) (Q04206 whole entry): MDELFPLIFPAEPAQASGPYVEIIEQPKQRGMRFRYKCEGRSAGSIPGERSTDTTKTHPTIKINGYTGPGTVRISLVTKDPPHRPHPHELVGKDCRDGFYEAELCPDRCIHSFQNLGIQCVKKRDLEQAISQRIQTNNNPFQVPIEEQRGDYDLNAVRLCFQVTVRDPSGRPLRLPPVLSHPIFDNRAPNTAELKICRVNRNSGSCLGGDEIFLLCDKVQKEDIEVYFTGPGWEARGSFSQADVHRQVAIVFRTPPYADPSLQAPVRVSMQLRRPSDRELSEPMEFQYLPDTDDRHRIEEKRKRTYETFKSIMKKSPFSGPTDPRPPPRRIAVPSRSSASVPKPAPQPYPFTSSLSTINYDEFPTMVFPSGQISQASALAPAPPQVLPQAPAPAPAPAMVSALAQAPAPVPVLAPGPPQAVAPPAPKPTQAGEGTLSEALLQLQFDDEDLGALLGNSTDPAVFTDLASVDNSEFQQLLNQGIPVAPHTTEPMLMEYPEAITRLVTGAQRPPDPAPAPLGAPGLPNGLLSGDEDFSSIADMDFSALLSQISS

inhibition (HUVEC [1]): Active
inhibition (HUVEC [2]): Active
SMILES: O=c1cc(N2CCOCC2)oc2c(-c3ccccc3)cccc12
inhibition (HUVEC [3]): Active

inhibition (HUVEC [7]): Active
inhibition [9]: Active
Activity [16]: inactive
inhibition [17]: Active
Activity [19]: 177%
Activity [20]: 127%
Activity [21]: 36%
inhibition (HUVEC [22]): Active
Activity [23]: 111%
SMILES: C=C1CC[C@@H]2[C@](C)(CO)[C@H](O)CC[C@@]2(C)[C@@H]1C/C=C1/C(=O)OC[C@H]1O [ANDROGRAPHOLIDE]
viability at 6 h, 20 µM [4]: 87.5%
viability at 6 h, 5 µM [5]: 96.4%
Activity (HUVEC [6]): Non-toxic
viability at 6 h, 10 µM [8]: 94.6%
inhibition (HUVEC [10]): Active
Activity (HUVEC [11]): inactive
inhibition (HUVEC [12]): Active
inhibition (HUVEC [13]): Active
inhibition (HUVEC [14]): Active
inhibition at 20 µM (HUVEC [15]): 73%
Activity (HUVEC [18]): Non-toxic
